Measurements gathered from unrelated publications.
Protocols differ between the studies behind these lines.
Target: Mitogen-activated protein kinase kinase kinase 10 (MAP3K10, Homo sapiens, UniProt Q02779)

O=C1NC(=O)c2cc(Nc3ccc(F)cc3)c(Nc3ccc(F)cc3)cc21  remaining signal (cell-free assay; 0.5 µM): 90.6%
CCS(=O)(=O)c1cc2cc(C[C@](O)(CC(C)(C)c3ccc(F)cc3C(N)=O)C(F)(F)F)[nH]c2cn1  remaining binding (cell-free assay; competition with immobilised ligand; 1 µM): 100%
O=C1Nc2ccc(Cl)cc2C1=Cc1cc(Cl)c(O)c(Cl)c1  remaining signal (cell-free assay; 0.5 µM): 86.8%
O=C(Nc1cnn(-c2csc(C(=O)NC3COC3)c2)c1)Nc1ccccc1Cl  remaining activity (enzyme activity; inhibitor; 5 µM): 98.5%
CN1CC(Oc2cnc(C#N)cc2-c2ccn3nc(NC(=O)C4CC4)cc3c2)C1  inhibition (enzyme activity; inhibitor; 1 µM): 8%
C[C@@H]1CCN(C(=O)CC#N)C[C@@H]1N(C)c1ncnc2[nH]ccc12  remaining signal (cell-free assay; inhibitor; 0.5 µM): 105%
CC(C)(O)[C@H]1CC[C@H](Nc2ccc3ncc(-c4cccc(C(F)(F)F)c4)n3n2)CC1  remaining activity (enzyme activity; inhibitor; 1 µM): 85%
CCN(CC)CCNC(=O)c1c(C)[nH]c(/C=C2\C(=O)Nc3ccc(F)cc32)c1C  remaining signal (cell-free assay; 0.5 µM): 104%
C[C@@H]1CN(c2cc(-c3n[nH]c4ccc(OC5(C)CC5)cc34)ncn2)C[C@H](C)O1  remaining binding (cell-free assay; competition with immobilised ligand; 0.1 µM): 100%
c1ccc(CNc2nc(N3CCOc4ccccc43)nc3c2CCCC3)cc1  inhibition (target engagement in cells; inhibitor; chemoproteomics; 20 mM): 14.1%
CC(C)(C)c1nc2c(s1)c1nc(N)ncc1c1ccc(NS(=O)(=O)c3c(F)cccc3F)c(F)c12  remaining activity (enzyme activity; inhibitor; radiometric; 1 µM): 102%
CS(=O)(=O)NCC[C@H](NC(=O)c1cncc2c1cnn2-c1ccc(F)cc1)c1ccnc(S(C)(=O)=O)c1  remaining binding (cell-free assay; competition with immobilised ligand; 1 µM): 75%
CCCCNc1ncc2c(-c3ccc(F)cc3)nn(C[C@H]3CC[C@H](N)CC3)c2n1  inhibition (target engagement in cells; inhibitor; chemoproteomics; 20 mM): 65.4%
CCCOc1ccc([C@@H]2[C@@H](C(=O)O)[C@H](c3ccc4c(c3)OCO4)CN2CC(=O)Nc2c(CC)cccc2CC)cc1  remaining binding (cell-free assay; competition with immobilised ligand; 1 µM): 100%
Clc1ccc(Nc2nnc(Cc3ccncc3)c3ccccc23)cc1  remaining signal (cell-free assay; 0.5 µM): 110%
O=C1NC(c2ccccn2)Sc2ccccc21 (centres unmarked)  remaining binding (cell-free assay; competition with immobilised ligand; 1 µM): 94%
Cc1ccc(C(=O)NCc2ccsc2)cc1C#Cc1cn(C(C)C)c2ncnc(N)c12  activity vs control (enzyme activity; inhibitor; 1 µM): 5%
